The values that follow come from ChEMBL document CHEMBL2311390, “Synthesis and preliminary evaluation of pharmacological properties of some piperazine derivatives of xanthone” (Bioorg Med Chem, 2013).

In data set [1] the test system is Rattus norvegicus. The experiment in a line: Cardiotoxicity in Wistar rat assessed as QT interval at 5 mg/kg, iv after 10 mins by ECG analysis. In kind it is toxicity, organism-based. Details: dose 5 mg/kg, route intravenous. The settings on record: in vivo.
Data set [2] concerns Rattus norvegicus. The experiment in a line: Cardiotoxicity in Wistar rat assessed as hear beats per min at 5 mg/kg, iv after 5 mins by ECG analysis. In kind it is toxicity, organism-based. Set-up: dose 5 mg/kg, route intravenous. As to conditions: in vivo. Summed up:
(§1)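 Male normotensive Wistar rats, 170–350 g, six per group. Compound given iv at a constant volume of 1 mL/kg. ECG was recorded just before dosing and at 1, 5 and 15 min after. PQ, QRS and QT intervals and heart rate were read from the trace. Groups were compared by one-way ANOVA.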

In data set [3] the test system is Rattus norvegicus. Briefly: Cardiotoxicity in Wistar rat assessed as QRS interval at 5 mg/kg, iv after 5 mins by ECG analysis. Format: toxicity, organism-based. Details: dose 5 mg/kg, route intravenous. As to conditions: in vivo. Summed up:
as §1

Data set [4] deals with Rattus norvegicus. The experiment in a line: Hypotensive activity in normotensive Wistar rat assessed as reduction of diastolic blood pressure at 0.625 mg/kg, iv after 5 mins. In kind it is functional, Artery. The procedure, abridged: (§2)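 Male normotensive Wistar rats were anaesthetised with thiopental 75 mg/kg ip. The right carotid artery was cannulated with heparinised saline for pressure recording. After 5 min of stabilisation, compound was injected into the tail vein at 1 mL/kg. Systolic and diastolic pressure were followed up to 60 min. Data are means ± SEM of 5–6 rats, analysed by one-way ANOVA.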

For data set [5], the system named is Rattus norvegicus. Briefly: Hypotensive activity in normotensive Wistar rat assessed as reduction of systolic blood pressure at 0.625 mg/kg, iv after 60 mins. In kind it is functional, Artery. The procedure, abridged:
(§3)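 Male normotensive Wistar rats (170–350 g) anaesthetised with thiopental 75 mg/kg ip; right carotid artery cannulated with heparinised saline-filled polyethylene tubing for pressure recording. After a 5 min stabilisation, compound given into the caudal vein at 1 mL/kg. Systolic pressure is recorded at 0, 5, 10, 20, 30 and 60 min, and the data are reported as mean ± SEM of five to six animals, with one-way ANOVA.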

Data set [6] deals with Rattus norvegicus. Briefly: Hypotensive activity in normotensive Wistar rat assessed as reduction of diastolic blood pressure at 1.25 mg/kg, iv after 60 mins. In kind it is functional, Artery. Summed up: as §2
The test system of data set [7] is Rattus norvegicus. The experiment in a line: Hypotensive activity in normotensive Wistar rat assessed as reduction of diastolic blood pressure at 1.25 mg/kg, iv after 30 mins. In kind it is functional, Artery. The procedure, abridged:
as §2

Data set [8] deals with Rattus norvegicus. The experiment in a line: Hypotensive activity in normotensive Wistar rat assessed as reduction of systolic blood pressure at 1.25 mg/kg, iv after 20 mins. Format: functional, Artery. Summed up: as §3
For data set [9], the system named is Rattus norvegicus. The experiment in a line: Cardiotoxicity in Wistar rat assessed as PQ interval at 10 mg/kg, iv after 10 mins by ECG analysis. Format: toxicity, organism-based. Details: dose 10 mg/kg, route intravenous. As to conditions: in vivo.
For data set [10], the system named is Rattus norvegicus. Briefly: Cardiotoxicity in Wistar rat assessed as PQ interval at 10 mg/kg, iv after 5 mins by ECG analysis. In kind it is toxicity, organism-based. Set-up: dose 10 mg/kg, route intravenous. As to conditions: in vivo. The procedure, abridged: as §1
The subject of data set [11] is Rattus norvegicus. Briefly: Hypotensive activity in normotensive Wistar rat assessed as reduction of diastolic blood pressure at 0.16 mg/kg, iv after 20 mins. In kind it is functional, Artery. Summed up:
as §2

The subject of data set [12] is Rattus norvegicus. Briefly: Hypotensive activity in normotensive Wistar rat assessed as reduction of diastolic blood pressure at 0.16 mg/kg, iv after 30 mins. Format: functional, Artery. Summed up:
as §2

In data set [13] the test system is Rattus norvegicus. Briefly: Hypotensive activity in normotensive Wistar rat assessed as reduction of systolic blood pressure at 0.16 mg/kg, iv after 10 mins. In kind it is functional, Artery. Summed up: as §2
Data set [14] has as its system Rattus norvegicus. The experiment in a line: Hypotensive activity in normotensive Wistar rat assessed as reduction of systolic blood pressure at 0.16 mg/kg, iv after 20 mins. Format: functional, Artery. Summed up:
as §3

Data set [15] relates to Rattus norvegicus. Briefly: Hypotensive activity in normotensive Wistar rat assessed as reduction of systolic blood pressure at 0.16 mg/kg, iv after 5 mins. In kind it is functional, Artery. Summed up: as §3
The test system of data set [16] is Rattus norvegicus. The experiment in a line: Hypotensive activity in normotensive Wistar rat assessed as reduction of diastolic blood pressure at 0.31 mg/kg, iv after 20 mins. Format: functional, Artery. Summed up: as §2

Consider `Cl.Cl.O=c1c2ccccc2oc2c(OCC(O)CN3CCN(C/C=C/c4ccccc4)CC3)cccc12` (racemic), for which the Activity in the data set on Rattus norvegicus [1] stood at 77 ms; in the data set with Rattus norvegicus [2], 328 bpm; with Rattus norvegicus [3], 23.4 ms.

On to `COc1ccccc1N1CCN(CC(COc2cccc3c(=O)c4ccccc4oc23)OC(C)=O)CC1.Cl` (racemic), for which the Activity is reported as 95.6 mmHg in the data set on Rattus norvegicus [4]; 123.2 mmHg in the data set on Rattus norvegicus [5]; 89.6 mmHg with Rattus norvegicus [6]; 90.8 mmHg in the data set on Rattus norvegicus [7]; 117 mmHg in the data set on Rattus norvegicus [8].

Turning to `Cl.Cl.Cl.O=c1c2ccc(Cl)cc2oc2c(OCC(O)CN3CCN(CCOc4ccccc4)CC3)cccc12` (racemic), the Activity in the data set on Rattus norvegicus [9] stood at 33.6 ms; in the data set with Rattus norvegicus [10], 33.12 ms; in the data set on Rattus norvegicus [6], 103.6 mmHg; with Rattus norvegicus [7], 100.6 mmHg; in the data set with Rattus norvegicus [8], 110.8 mmHg.

Consider `COc1ccccc1N1CCN(CCCOc2cccc3c(=O)c4ccccc4oc23)CC1.Cl`, for which the Activity in the data set on Rattus norvegicus [4] worked out at 101 mmHg; with Rattus norvegicus [5], 129.5 mmHg; with Rattus norvegicus [11], 101 mmHg; in the data set with Rattus norvegicus [12], 100 mmHg; in the data set with Rattus norvegicus [13] it was 114 mmHg; with Rattus norvegicus [14] it was 113.4 mmHg. The Activity was 109.6 mmHg with Rattus norvegicus [15] and 105.7 mmHg in the data set on Rattus norvegicus [16].

Turning to `Cl.Cl.Cl.O=c1c2ccc(Cl)cc2oc2c(OCC(O)CN3CCN(C/C=C/c4ccccc4)CC3)cccc12` (racemic), the Activity with Rattus norvegicus [1] was 74.7 ms; in the data set with Rattus norvegicus [2], 317.3 bpm; in the data set on Rattus norvegicus [3], 20.2 ms.

As to `Cl.Cl.Cl.O=c1c2ccc(Cl)cc2oc2c(OCC(O)CN3CCN(Cc4ccccc4)CC3)cccc12` (racemic), the Activity was determined as 41.1 ms in the data set with Rattus norvegicus [9] and 41.9 ms with Rattus norvegicus [10].

`COc1ccccc1N1CCN(CC(O)COc2cccc3c(=O)c4ccccc4oc23)CC1.Cl` (racemic): the Activity with Rattus norvegicus [11] worked out at 103.8 mmHg; in the data set on Rattus norvegicus [12] it was 101.8 mmHg; with Rattus norvegicus [13], 124.8 mmHg; in the data set with Rattus norvegicus [14] it was 118.5 mmHg; with Rattus norvegicus [15] it was 124 mmHg; in the data set with Rattus norvegicus [16] it was 102 mmHg.
